Results as given in ChEMBL document CHEMBL3621119, “Synthesis and Biological Evaluation of Manassantin Analogues for Hypoxia-Inducible Factor 1α Inhibition” (J Med Chem, 2015).
Activity calls are given as the source filed them. The calls are words filed in the database; no cut-off is given here.

How the values were obtained:
[1] = molecular target: T1, Hypoxia inducible factors; HIF-1-alpha, HIF-2-alpha (Homo sapiens, UniProt Q16665+Q99814); assay: Inhibition of HIF1 in human HEK293T cells transfected with pGL3-5HRE-VEGF and pRL-SV40 after 24 hrs by dual luciferase reporter assay; type: cell-based; conditions: hek-293t
Method in brief: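 HEK-293T cells seeded at 5×10^3/well, attached 24 h, then co-transfected with pGL3-5HRE-VEGF firefly luciferase reporter (five HRE copies from human VEGF promoter) and pRL-SV40 Renilla plasmid. Serially diluted compounds applied under 1% O2 for 24 h post-transfection. Dual-Glo read-out, firefly then Renilla luminescence, each after 10 min; firefly normalized to Renilla (RLU). Three independent experiments, mean ± SD.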

[2] = Cytotoxicity against human HEK293T cells assessed as survival rate at 10 uM after 24 hrs by MTT assay; type: cell-based, HEK-293T; conditions: read-out: Survival
Method in brief: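 HEK-293T cells seeded at 1×10^4 cells/well and grown 24 h, then exposed under hypoxia for 24 h to serially diluted compounds (0.005–10 μM). MTT added and incubated 4 h at 37 °C. Formazan dissolved in DMSO, absorbance read at 540 nm. Survival expressed as % of cells. Three independent experiments.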

[3] = molecular target: T1, Hypoxia inducible factors; HIF-1-alpha, HIF-2-alpha; assay: Inhibition of HIF1 in human HEK293T cells transfected with pGL3-5HRE-VEGF and pRL-SV40 after 24 hrs by dual luciferase reporter assay relative to normoxic condition; type: cell-based; set-up: concentration or dose not given beside the values; conditions: HEK-293T, concentration not given here
[4] = molecular target: Hypoxia-inducible factor 1-alpha (Homo sapiens) (UniProt Q16665); assay: Inhibition of HIF1alpha in human HEK293T cells assessed as decrease of VEGF mRNA expression under hypoxic condition at 1 uM after 24 hrs by RT-PCR analysis; type: cell-based; conditions: HEK-293T
Method in brief: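 HEK-293T cells given 1 μM compound under hypoxia for 24 h, with a normoxic control. VEGF mRNA measured by real-time PCR on 10-fold diluted cDNA with gene-specific primers. Cycling: 50 °C 2 min, 95 °C 10 min, then 40 cycles of 95 °C 15 s and 60 °C 1 min. Mean CT normalized to β-actin.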

[5] = molecular target: Hypoxia-inducible factor 1-alpha (Homo sapiens) (UniProt Q16665); assay: Inhibition of HIF-1 alpha in human HEK293T cells under hypoxic condition at 1 uM after 24 hrs by Western blot analysis; type: cell-based; conditions: HEK-293T
Method in brief: (§1)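 HEK-293T cells held under hypoxia (1% O2) or normoxia for 24 h with or without 1 μM compound. Total protein lysates run on SDS-PAGE, transferred to nitrocellulose, blocked in 5% skim milk/TBS-0.1% Tween-20. Probed overnight at 4 °C with primary antibodies (HIF-1α, HIF-1β, Cdk6), then HRP secondary. Chemiluminescent detection, β-actin as loading control.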

[6] = molecular target: Hypoxia-inducible factor 1-alpha (Homo sapiens) (UniProt Q16665); assay: Inhibition of HIF1alpha in human HEK293T cells assessed as decrease of Cdk6 expression under hypoxic condition at 1 uM after 24 hrs by Western blot analysis; type: cell-based; conditions: HEK-293T; method in brief: as §1
[7] = molecular target: Aryl hydrocarbon receptor nuclear translocator (Homo sapiens) (UniProt P27540); assay: Inhibition of HIF1beta in HEK293T cells under hypoxic condition at 1 uM after 24 hrs by Western blot analysis; type: cell-based; conditions: HEK-293T; method in brief: as §1
Aryl hydrocarbon receptor nuclear translocator (Homo sapiens), sequence (P27540 whole entry): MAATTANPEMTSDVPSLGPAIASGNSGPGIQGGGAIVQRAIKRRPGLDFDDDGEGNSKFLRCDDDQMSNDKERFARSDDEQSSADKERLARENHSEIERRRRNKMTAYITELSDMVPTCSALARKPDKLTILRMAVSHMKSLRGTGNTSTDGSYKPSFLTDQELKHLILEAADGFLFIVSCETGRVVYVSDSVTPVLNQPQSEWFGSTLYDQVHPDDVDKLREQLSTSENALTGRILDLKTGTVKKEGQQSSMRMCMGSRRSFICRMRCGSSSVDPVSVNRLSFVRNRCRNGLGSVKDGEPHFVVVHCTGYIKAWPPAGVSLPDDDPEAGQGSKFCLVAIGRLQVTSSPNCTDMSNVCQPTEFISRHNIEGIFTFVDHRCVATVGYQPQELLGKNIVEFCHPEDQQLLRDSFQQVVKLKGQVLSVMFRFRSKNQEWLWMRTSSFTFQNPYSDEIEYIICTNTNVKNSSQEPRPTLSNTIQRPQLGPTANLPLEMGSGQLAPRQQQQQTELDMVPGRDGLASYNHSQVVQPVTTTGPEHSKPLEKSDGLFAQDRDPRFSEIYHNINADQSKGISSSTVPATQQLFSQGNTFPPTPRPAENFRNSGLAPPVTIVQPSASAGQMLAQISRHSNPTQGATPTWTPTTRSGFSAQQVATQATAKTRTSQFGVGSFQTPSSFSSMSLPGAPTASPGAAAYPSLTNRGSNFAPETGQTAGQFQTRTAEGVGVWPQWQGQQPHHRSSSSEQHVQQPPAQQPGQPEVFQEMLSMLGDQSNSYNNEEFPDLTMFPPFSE

Hypoxia-inducible factor 1-alpha (Homo sapiens), sequence (Q16665 whole entry, looked up): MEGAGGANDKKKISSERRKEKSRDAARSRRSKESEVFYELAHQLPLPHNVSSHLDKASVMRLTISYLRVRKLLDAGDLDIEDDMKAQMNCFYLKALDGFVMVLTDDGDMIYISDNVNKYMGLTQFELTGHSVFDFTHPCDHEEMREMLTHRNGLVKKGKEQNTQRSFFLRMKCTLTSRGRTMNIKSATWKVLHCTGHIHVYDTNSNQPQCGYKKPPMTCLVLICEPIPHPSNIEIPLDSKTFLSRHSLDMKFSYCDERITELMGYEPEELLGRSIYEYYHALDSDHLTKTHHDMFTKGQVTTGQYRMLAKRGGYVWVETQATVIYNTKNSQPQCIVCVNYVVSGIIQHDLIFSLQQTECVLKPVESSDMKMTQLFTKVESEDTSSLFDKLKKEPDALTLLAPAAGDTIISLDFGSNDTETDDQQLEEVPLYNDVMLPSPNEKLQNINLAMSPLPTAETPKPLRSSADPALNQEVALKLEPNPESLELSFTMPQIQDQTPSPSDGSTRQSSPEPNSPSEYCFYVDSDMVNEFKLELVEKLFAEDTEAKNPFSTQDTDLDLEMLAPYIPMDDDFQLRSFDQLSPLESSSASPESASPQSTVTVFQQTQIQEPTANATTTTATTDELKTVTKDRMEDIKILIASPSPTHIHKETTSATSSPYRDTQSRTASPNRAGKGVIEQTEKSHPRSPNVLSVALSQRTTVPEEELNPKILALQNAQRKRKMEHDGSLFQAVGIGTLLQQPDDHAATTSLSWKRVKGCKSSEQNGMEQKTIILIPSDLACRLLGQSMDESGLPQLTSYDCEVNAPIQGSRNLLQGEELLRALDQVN

SMILES	IC50 [1]	viability at 24 h, 10 µM [2]	inhibition [3]	inhibition [4]	inhibition [5]	inhibition [6]	inhibition [7]
COc1ccc(C(=O)[C@@H](C)Oc2ccc([C@H]3O[C@H](c4ccc(O[C@H](C)C(=O)c5ccc(OC)c(O)c5)c(OC)c4)[C@H](C)[C@H]3C)cc2OC)cc1O	2110 nM	> 80%	78%	–	–	–	–
COc1ccc(C(=O)COc2cc(C(=O)[C@@H](C)Oc3ccc([C@H]4O[C@H](c5ccc(O[C@H](C)C(=O)c6ccc(OC)c(OCC(=O)c7ccc(OC)c(OC)c7)c6)c(OC)c5)[C@H](C)[C@H]4C)cc3OC)ccc2OC)cc1OC	–	> 80%	36%	–	–	–	–
COc1ccc(CCOc2ccc([C@H]3O[C@H](c4ccc(OCCc5ccc(OC)c(OC)c5)c(OC)c4)[C@H](C)[C@H]3C)cc2OC)cc1OC	1440 nM	> 80%	64%	–	–	–	–
COc1ccc(C(=O)COc2ccc([C@H]3O[C@H](c4ccc(OCC(=O)c5ccc(OC)c(OC)c5)c(OC)c4)[C@H](C)[C@H]3C)cc2OC)cc1OC	350 nM	> 80%	93%	Active	Active	Active	inactive
COc1ccc([C@@H](O)[C@@H](C)Oc2ccc([C@H]3O[C@H](c4ccc(OC)c(OC)c4)[C@H](C)[C@H]3C)cc2OC)cc1OC	320 nM	> 80%	113%	Active	Active	Active	inactive
COc1cc([C@H]2O[C@H](c3ccc(O[C@H](C)[C@H](O)c4ccccc4)c(OC)c3)[C@H](C)[C@H]2C)ccc1O[C@H](C)[C@H](O)c1ccccc1	590 nM	> 80%	79%	–	–	–	–
COc1ccc(C(=O)[C@@H](C)Oc2ccc([C@H]3O[C@H](c4ccc(OC)c(OC)c4)[C@H](C)[C@H]3C)cc2OC)cc1OC	3700 nM	> 80%	82%	–	–	–	–
COc1ccc([C@@H](OC)[C@@H](C)Oc2ccc([C@H]3O[C@H](c4ccc(O[C@H](C)[C@H](OC)c5ccc(OC)c(OC)c5)c(OC)c4)[C@H](C)[C@H]3C)cc2OC)cc1OC	430 nM	> 80%	102%	–	–	–	–
COc1cc([C@H]2O[C@H](c3ccc(O[C@H](C)C(=O)c4ccccc4)c(OC)c3)[C@H](C)[C@H]2C)ccc1O[C@H](C)C(=O)c1ccccc1	690 nM	> 80%	101%	Active	Active	Active	inactive
COc1ccc([C@@H](O)COc2ccc([C@H]3O[C@H](c4ccc(OC[C@H](O)c5ccc(OC)c(OC)c5)c(OC)c4)[C@H](C)[C@H]3C)cc2OC)cc1OC	380 nM	> 80%	94%	–	–	–	–
COc1ccc([C@H](COc2ccc([C@H]3O[C@H](c4ccc(OC[C@H](OC)c5ccc(OC)c(OC)c5)c(OC)c4)[C@H](C)[C@H]3C)cc2OC)OC)cc1OC	1930 nM	> 80%	87%	–	–	–	–
COc1ccc(C(=O)[C@@H](C)Oc2ccc([C@H]3O[C@H](c4ccc(O[C@H](C)C(=O)c5ccc(OC)c(OC)c5)c(OC)c4)[C@H](C)[C@H]3C)cc2OC)cc1OC	910 nM	> 80%	114%	–	–	–	–
